Reference: ChEMBL document CHEMBL1148220, “Antineoplastic agents. 529. Isolation and structure of nootkastatins 1 and 2 from the Alaskan yellow cedar Chamaecyparis nootkatensis” (2004)
Converted amounts (≈) assume the structure as drawn. The source made the active and inactive calls. No cut-off for these calls is given here.

What was measured:
Neisseria gonorrhoeae [1] = assay: Antimicrobial activity against Neisseria gonorrhoeae ATCC 49226 after 24 hrs by broth microdilution assay in presence of 25% human serum; type: functional; details: ATCC 49226, 24 h
How it was run: (§1)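 Bacteria were tested by NCCLS broth microdilution in medium containing 25% heat-inactivated, filter-sterilized normal human serum. Compounds were dissolved in sterile DMSO and diluted in medium immediately before use. MIC was the lowest concentration with no visible growth (optically clear). Assays were repeated on separate days.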

SF-268 = assay: Cytotoxicity against human SF268 cells after 48 hrs by SRB assay; type: functional; details: SF-268, 48 h
Cryptococcus neoformans [2] = assay: Antimicrobial activity against Cryptococcus neoformans ATCC 90122 after 24 hrs by broth microdilution assay in presence of 25% human serum; type: functional; details: ATCC 90112, 24 h, in the assay text read “ATCC 90112” for “ATCC 90122”
How it was run: (§2)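 For yeasts, NCCLS broth microdilution was run in medium supplemented with 25% heat-inactivated, filter-sterilized normal human serum. Compounds were reconstituted in sterile DMSO and diluted in medium just before the assay. MIC was the lowest concentration giving optically clear wells.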

Enterobacter cloacae [3] = assay: Antimicrobial activity against Enterobacter cloacae ATCC 13047 after 24 hrs by broth microdilution assay in presence of 25% human serum; type: functional; details: ATCC 13047, 24 h; how it was run: as §1
Cryptococcus neoformans [4] = assay: Antimicrobial activity against Cryptococcus neoformans ATCC 90122 after 24 hrs by broth microdilution assay; type: functional; details: ATCC 90112, 24 h, in the assay text read “ATCC 90112” for “ATCC 90122”
How it was run: (§3)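 Yeasts were tested by NCCLS broth microdilution. Compounds were dissolved in a small volume of sterile DMSO and diluted in the appropriate medium immediately before testing. MIC was the lowest concentration inhibiting all visible growth (optically clear). Assays were repeated on separate days.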

DU-145 = assay: Cytotoxicity against human DU145 cells after 48 hrs by SRB assay; type: functional; details: DU-145, 48 h
Micrococcus luteus [5] = assay: Antimicrobial activity against Micrococcus luteus Presque Isle 456 after 24 hrs by broth microdilution assay in presence of 25% human serum; type: functional; how it was run: as §1
Staphylococcus aureus [6] = assay: Antimicrobial activity against Staphylococcus aureus ATCC 29213 after 24 hrs by broth microdilution assay; type: functional; details: ATCC 29213, 24 h
How it was run: (§4)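 Bacterial MICs were determined by NCCLS broth microdilution. Compounds were dissolved in a small volume of sterile DMSO and diluted in the appropriate medium just before testing. MIC was the lowest concentration giving no visible growth (optically clear). Assays were repeated on separate days.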

[7] = test system: Stenotrophomonas maltophilia; assay: Antimicrobial activity against Stenotrophomonas maltophilia ATCC 13637 after 24 hrs by broth microdilution assay in presence of 25% human serum; type: functional; details: ATCC 13637, 24 h; how it was run: as §1
Enterococcus faecium [8] = assay: Antimicrobial activity against vancomycin-resistant Enterococcus faecium after 24 hrs by broth microdilution assay; type: functional
How it was run: (§5)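 NCCLS broth microdilution for bacteria. Compounds were dissolved in a small volume of sterile DMSO and diluted in medium just before testing. MIC was the lowest concentration giving no visible growth (optically clear). Assays were repeated on separate days.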

Enterococcus faecalis [9] = assay: Antimicrobial activity against Enterococcus faecalis ATCC 29212 after 24 hrs by broth microdilution assay in presence of 25% human serum; type: functional; details: ATCC 29212, 24 h; how it was run: as §1
Neisseria gonorrhoeae [10] = assay: Antimicrobial activity against Neisseria gonorrhoeae ATCC 49226 at 64 ug/mL after 24 hrs by broth microdilution assay; type: functional; details: ATCC 49226, 24 h
BXPC-3 = assay: Cytotoxicity against human BxPC3 cells after 48 hrs by SRB assay; type: functional; details: BXPC-3, 48 h
[11] = test system: Stenotrophomonas maltophilia; assay: Antimicrobial activity against Stenotrophomonas maltophilia ATCC 13637 at 64 ug/mL after 24 hrs by broth microdilution assay; type: functional, organism-based
Nakaseomyces glabratus [12] = assay: Antimicrobial activity against Candida glabrata at 64 ug/mL after 48 hrs by broth microdilution assay; type: functional, organism-based
Streptococcus pneumoniae [13] = assay: Antimicrobial activity against penicillin-resistant Streptococcus pneumoniae after 24 hrs by broth microdilution assay in presence of 25% human serum; type: functional
How it was run: (§6)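 Bacterial NCCLS broth microdilution run in medium with 25% heat-inactivated, filter-sterilized normal human serum. Compounds were taken up in sterile DMSO and diluted in medium immediately before use. MIC was the lowest concentration with no visible growth (optically clear). Assays were repeated on separate days.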

Streptococcus pneumoniae [14] = assay: Antimicrobial activity against Streptococcus pneumoniae ATCC 6303 after 24 hrs by broth microdilution assay; type: functional; details: ATCC 6303, 24 h; how it was run: as §4
Enterobacter cloacae [15] = assay: Antimicrobial activity against Enterobacter cloacae ATCC 13047 at 64 ug/mL after 24 hrs by broth microdilution assay; type: functional, organism-based
Staphylococcus aureus [16] = assay: Antimicrobial activity against methicillin-resistant Staphylococcus aureus after 24 hrs by broth microdilution assay in presence of 25% human serum; type: functional; how it was run: as §6
[17] = test system: Staphylococcus epidermidis; assay: Antimicrobial activity against Staphylococcus epidermidis ATCC 49461 after 24 hrs by broth microdilution assay in presence of 25% human serum; type: functional; details: ATCC 49461, 24 h; how it was run: as §1
Streptococcus pyogenes [18] = assay: Antimicrobial activity against penicillin-resistant Streptococcus pyogenes after 24 hrs by broth microdilution assay; type: functional; how it was run: as §5
P388 = assay: Cytotoxicity against mouse P388 cells; type: functional; details: read-out: ED50 (the source's name)
[19] = test system: Staphylococcus epidermidis; assay: Antimicrobial activity against Staphylococcus epidermidis ATCC 49461 after 24 hrs by broth microdilution assay; type: functional; details: ATCC 49461, 24 h; how it was run: as §4
Escherichia coli [20] = assay: Antimicrobial activity against Escherichia coli ATCC 25922 at 64 ug/mL after 24 hrs by broth microdilution assay; type: functional, organism-based
Streptococcus pneumoniae [21] = assay: Antimicrobial activity against Streptococcus pneumoniae ATCC 6303 after 24 hrs by broth microdilution assay in presence of 25% human serum; type: functional; details: ATCC 6303, 24 h; how it was run: as §1
Nakaseomyces glabratus [22] = assay: Antimicrobial activity against Candida glabrata after 48 hrs by broth microdilution assay in presence of 25% human serum; type: functional; how it was run: as §2
Streptococcus pneumoniae [23] = assay: Antimicrobial activity against penicillin-resistant Streptococcus pneumoniae after 24 hrs by broth microdilution assay; type: functional; how it was run: as §5
Streptococcus pyogenes [24] = assay: Antimicrobial activity against penicillin-resistant Streptococcus pyogenes after 24 hrs by broth microdilution assay in presence of 25% human serum; type: functional; how it was run: as §6
NCI-H460 = assay: Cytotoxicity against human NCI-H460 cells after 48 hrs by SRB assay; type: functional; details: NCI-H460, 48 h
Candida albicans [25] = assay: Antimicrobial activity against Candida albicans ATCC 90028 after 48 hrs by broth microdilution assay in presence of 25% human serum; type: functional; details: ATCC 90028, 48 h; how it was run: as §2
Enterococcus faecalis [26] = assay: Antimicrobial activity against Enterococcus faecalis ATCC 29212 after 24 hrs by broth microdilution assay; type: functional; details: ATCC 29212, 24 h; how it was run: as §4
Rhodococcus sp. [27] = assay: Antimicrobial activity against Rhodococcus sp. after 24 hrs by broth microdilution assay in presence of 25% human serum; type: functional; details: Rhodococcus sp. (in: high G+C Gram-positive bacteria); how it was run: as §1
Candida albicans [28] = assay: Antimicrobial activity against Candida albicans ATCC 90028 at 64 ug/mL after 48 hrs by broth microdilution assay; type: functional, organism-based
Enterococcus faecium [29] = assay: Antimicrobial activity against vancomycin-resistant Enterococcus faecium after 24 hrs by broth microdilution assay in presence of 25% human serum; type: functional; how it was run: as §6
Staphylococcus aureus [30] = assay: Antimicrobial activity against Staphylococcus aureus ATCC 29213 after 24 hrs by broth microdilution assay in presence of 25% human serum; type: functional; details: ATCC 29213, 24 h; how it was run: as §1
Micrococcus luteus [31] = assay: Antimicrobial activity against Micrococcus luteus Presque Isle 456 after 24 hrs by broth microdilution assay; type: functional; how it was run: as §4
Staphylococcus aureus [32] = assay: Antimicrobial activity against methicillin-resistant Staphylococcus aureus after 24 hrs by broth microdilution assay; type: functional; how it was run: as §5
Rhodococcus sp. [33] = assay: Antimicrobial activity against Rhodococcus sp. after 24 hrs by broth microdilution assay; type: functional; details: Rhodococcus sp. (in: high G+C Gram-positive bacteria); how it was run: as §4
MCF7 = assay: Cytotoxicity against human MCF7 cells after 48 hrs by SRB assay; type: functional; details: MCF7, 48 h
KM-20L2 = assay: Cytotoxicity against human KM20L2 cells after 48 hrs by SRB assay; type: functional; details: KM-20L2, 48 h
Cryptococcus neoformans [34] = assay: Antimicrobial activity against fluconazole-resistant Cryptococcus neoformans after 48 hrs by broth microdilution assay; type: functional
How it was run: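 Yeast broth microdilution following NCCLS. Compounds were dissolved in sterile DMSO and diluted in medium immediately before testing. MIC was the lowest concentration leaving the well optically clear, with no visible growth.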

Escherichia coli [35] = assay: Antimicrobial activity against Escherichia coli ATCC 25922 after 24 hrs by broth microdilution assay in presence of 25% human serum; type: functional; details: ATCC 25922, 24 h; how it was run: as §1
Cryptococcus neoformans [36] = assay: Antimicrobial activity against fluconazole-resistant Cryptococcus neoformans after 48 hrs by broth microdilution assay in presence of 25% human serum; type: functional
Candida albicans [37] = assay: Antimicrobial activity against Candida albicans ATCC 90028 after 48 hrs by broth microdilution assay; type: functional; details: ATCC 90028, 48 h; how it was run: as §3

CO[C@@H]1C[C@H]2C(C)(C)CCC[C@]2(C)c2ccc(O)c(C(C)C)c21
MIC (Neisseria gonorrhoeae [1]): > 64 µg/mL | GI50 (SF-268): 1.9 µg/mL (≈ 6 µM) | MIC (Cryptococcus neoformans [2]): > 64 µg/mL | MIC (Enterobacter cloacae [3]): > 64 µg/mL | MIC (Cryptococcus neoformans [4]): 8 µg/mL (≈ 25.3 µM) | GI50 (DU-145): 1.7 µg/mL (≈ 5.37 µM) | MIC (Micrococcus luteus [5]): > 64 µg/mL | MIC (Staphylococcus aureus [6]): 4 µg/mL (≈ 12.6 µM) | MIC [7]: > 64 µg/mL | MBC (Enterococcus faecium [8]): 4 µg/mL (≈ 12.6 µM) | MIC (Enterococcus faecium [8]): 4 µg/mL (≈ 12.6 µM) | MIC (Enterococcus faecalis [9]): > 64 µg/mL | MIC (Neisseria gonorrhoeae [10]): 4 µg/mL (≈ 12.6 µM) | GI50 (BXPC-3): 1.5 µg/mL (≈ 4.74 µM) | Activity [11]: inactive | Activity (Nakaseomyces glabratus [12]): inactive | MIC (Streptococcus pneumoniae [13]): > 64 µg/mL | MIC (Streptococcus pneumoniae [14]): 8 µg/mL (≈ 25.3 µM) | Activity (Enterobacter cloacae [15]): inactive | MIC (Staphylococcus aureus [16]): > 64 µg/mL | MIC [17]: > 64 µg/mL | MBC (Streptococcus pyogenes [18]): 32 µg/mL (≈ 101 µM) | MIC (Streptococcus pyogenes [18]): 16 µg/mL (≈ 50.6 µM) | EC50 (P388): > 10 µg/mL | MBC [19]: 16 µg/mL (≈ 50.6 µM) | MIC [19]: 2 µg/mL (≈ 6.32 µM) | Activity (Escherichia coli [20]): inactive | MIC (Streptococcus pneumoniae [21]): > 64 µg/mL | MIC (Nakaseomyces glabratus [22]): > 64 µg/mL | MBC (Streptococcus pneumoniae [23]): 16 µg/mL (≈ 50.6 µM) | MIC (Streptococcus pneumoniae [23]): 16 µg/mL (≈ 50.6 µM) | MIC (Streptococcus pyogenes [24]): > 64 µg/mL | GI50 (NCI-H460): 1.8 µg/mL (≈ 5.69 µM) | MIC (Candida albicans [25]): > 64 µg/mL | MIC (Enterococcus faecalis [26]): 4 µg/mL (≈ 12.6 µM) | MIC (Rhodococcus sp. [27]): > 64 µg/mL | Activity (Candida albicans [28]): inactive | MIC (Enterococcus faecium [29]): > 64 µg/mL | MIC (Staphylococcus aureus [30]): > 64 µg/mL | MIC (Micrococcus luteus [31]): 2 µg/mL (≈ 6.32 µM) | MBC (Staphylococcus aureus [32]): 8 µg/mL (≈ 25.3 µM) | MIC (Staphylococcus aureus [32]): 4 µg/mL (≈ 12.6 µM) | MBC (Rhodococcus sp. [33]): 8 µg/mL (≈ 25.3 µM) | MIC (Rhodococcus sp. [33]): 2 µg/mL (≈ 6.32 µM) | GI50 (MCF7): 1.5 µg/mL (≈ 4.74 µM) | GI50 (KM-20L2): 1.6 µg/mL (≈ 5.06 µM) | MFC (Cryptococcus neoformans [34]): 4 µg/mL (≈ 12.6 µM) | MIC (Cryptococcus neoformans [34]): 4 µg/mL (≈ 12.6 µM) | MIC (Escherichia coli [35]): > 64 µg/mL | MIC (Cryptococcus neoformans [36]): > 64 µg/mL

CC(C)c1c(O)ccc2c1[C@H](O)C[C@H]1C(C)(C)CCC[C@]21C
GI50 (SF-268): 2.3 µg/mL (≈ 7.6 µM) | MIC (Cryptococcus neoformans [4]): 16 µg/mL (≈ 52.9 µM) | GI50 (DU-145): 2.6 µg/mL (≈ 8.6 µM) | MIC (Staphylococcus aureus [6]): 16 µg/mL (≈ 52.9 µM) | MIC (Neisseria gonorrhoeae [10]): 8 µg/mL (≈ 26.4 µM) | GI50 (BXPC-3): 1.8 µg/mL (≈ 5.95 µM) | Activity [11]: inactive | MIC (Streptococcus pneumoniae [14]): 16 µg/mL (≈ 52.9 µM) | Activity (Enterobacter cloacae [15]): inactive | EC50 (P388): 1.7 µg/mL (≈ 5.62 µM) | Activity (Escherichia coli [20]): inactive | GI50 (NCI-H460): 1.8 µg/mL (≈ 5.95 µM) | MIC (Enterococcus faecalis [26]): 16 µg/mL (≈ 52.9 µM) | MIC (Micrococcus luteus [31]): 8 µg/mL (≈ 26.4 µM) | GI50 (MCF7): 2.1 µg/mL (≈ 6.94 µM) | GI50 (KM-20L2): 2.3 µg/mL (≈ 7.6 µM) | MIC (Candida albicans [37]): 64 µg/mL (≈ 212 µM)
